In brackets after ≈: the same amount, converted by molar mass. Activity calls are given as the source filed them. The rule behind the calls is not given here.
How the values were obtained:
[1] = test system: HL-60; assay: Antiproliferative activity against human HL60 cells; format: functional, cell-based
Outline: (§1)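 IC50 is the concentration giving 50% growth inhibition, reported as mean with SD. HL-60/vinc and LoVo/DX are drug-resistant (MDR) sublines of HL-60 and LoVo. BALB/3T3 is a normal murine embryonic fibroblast line.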

[2] = Antiproliferative activity against human HL60/Vinc cells; format: functional, cell-based; outline: as §1
[3] = test system: LoVo; assay: Antiproliferative activity against human LoVo cells; format: functional, cell-based; outline: as §1
[4] = Antiproliferative activity against human LoVo/DX cells; format: functional, cell-based; outline: as §1
[5] = test system: BALB/3T3; assay: Antiproliferative activity mouse BALB/3T3 cells; format: cell-based; outline: as §1
[6] = test system: HL-60; assay: Selectivity index, ratio of IC50 for mouse BALB/3T3 cells to IC50 for human HL60 cells; format: functional
Outline: (§2)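 Selectivity index is the IC50 in normal murine embryonic fibroblasts (BALB/3T3) divided by the IC50 in the respective cancer line (HL-60, HL-60/vinc, LoVo or LoVo/DX). Each IC50 is the concentration giving 50% growth inhibition. SI >1.0 is taken as favourable.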

[7] = Selectivity index, ratio of IC50 for mouse BALB/3T3 cells to IC50 for human HL60/Vinc cells; format: functional; outline: as §2
[8] = test system: HL-60; assay: Resistance index, ratio of IC50 for human HL60/Vinc cells to IC50 for human HL60 cells; format: functional
Outline: (§3)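 Index of resistance is the IC50 in the resistant subline (HL-60/vinc or LoVo/DX) divided by the IC50 in its parental line (HL-60 or LoVo). Each IC50 is the concentration giving 50% growth inhibition. Bands are 0–2 sensitive, 2–10 moderate, above 10 strongly resistant.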

[9] = test system: LoVo; assay: Selectivity index, ratio of IC50 for mouse BALB/3T3 cells to IC50 for human LoVo cells; format: functional; outline: as §2
[10] = Selectivity index, ratio of IC50 for mouse BALB/3T3 cells to IC50 for human LoVo/DX cells; format: functional; outline: as §2
[11] = test system: LoVo; assay: Resistance index, ratio of IC50 for human LoVo/DX cells to IC50 for human LoVo cells; format: functional; outline: as §3
[12] = test system: Staphylococcus aureus; assay: Antibacterial activity against Staphylococcus aureus NCTC 4163; format: functional
[13] = test system: Staphylococcus aureus; assay: Antibacterial activity against Staphylococcus aureus ATCC 25923; format: functional
[14] = test system: Staphylococcus aureus; assay: Antibacterial activity against Staphylococcus aureus ATCC 6538; format: functional
[15] = test system: Staphylococcus aureus; assay: Antibacterial activity against Staphylococcus aureus ATCC 29213; format: functional
[16] = test system: Staphylococcus epidermidis; assay: Antibacterial activity against Staphylococcus epidermidis ATCC 12228; format: functional
Outline: (§4)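 In vitro antibacterial test on Staphylococcus strains, including MRSE clinical isolates. Read-outs were growth inhibition zone (mm) and MIC (µg/ml). Ciprofloxacin was the reference antibiotic.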

[17] = test system: Staphylococcus epidermidis; assay: Antibacterial activity against Staphylococcus epidermidis ATCC 35984; format: functional; outline: as §4
[18] = test system: Staphylococcus epidermidis; assay: Antibacterial activity against methicillin-resistant Staphylococcus epidermidis 459/11; format: functional; outline: as §4
[19] = test system: Staphylococcus epidermidis; assay: Antibacterial activity against methicillin-resistant Staphylococcus epidermidis 460/11; format: functional; outline: as §4
[20] = test system: Staphylococcus epidermidis; assay: Antibacterial activity against methicillin-resistant Staphylococcus epidermidis 461/11; format: functional; outline: as §4
[21] = test system: Staphylococcus epidermidis; assay: Antibacterial activity against methicillin-resistant Staphylococcus epidermidis 466/11; format: functional; outline: as §4
[22] = test system: Staphylococcus epidermidis; assay: Antibacterial activity against methicillin-resistant Staphylococcus epidermidis 467/11; format: functional; outline: as §4
[23] = test system: Staphylococcus epidermidis; assay: Antibacterial activity against methicillin-resistant Staphylococcus epidermidis 468/11; format: functional; outline: as §4
[24] = test system: Staphylococcus epidermidis; assay: Antibacterial activity against methicillin-resistant Staphylococcus epidermidis 469/11; format: functional; outline: as §4
[25] = test system: Staphylococcus epidermidis; assay: Antibacterial activity against methicillin-resistant Staphylococcus epidermidis 470/11; format: functional; outline: as §4
[26] = test system: Staphylococcus epidermidis; assay: Antibacterial activity against methicillin-resistant Staphylococcus epidermidis 488/11; format: functional; outline: as §4
[27] = test system: Staphylococcus epidermidis; assay: Antibacterial activity against methicillin-resistant Staphylococcus epidermidis 489/11; format: functional; outline: as §4
[28] = species: Homo sapiens; assay: Antiproliferative activity against human HL60/Vinc cells up to 100 ug/ml; format: functional, cell-based
[29] = test system: BALB/3T3; assay: Antiproliferative activity mouse BALB/3T3 cells up to 100 ug/ml; format: cell-based

Row | SMILES | IC50 [1] [µM] | IC50 [3] [µM] | IC50 [4] [µM] | Ratio IC50 [11] | MIC [12] [µg/mL] | MIC [13] [µg/mL] | MIC [14] [µg/mL] | MIC [15] [µg/mL] | MIC [16] [µg/mL] | MIC [17] [µg/mL] | MIC [18] [µg/mL] | MIC [19] [µg/mL] | MIC [20] [µg/mL] | MIC [21] [µg/mL] | MIC [22] [µg/mL] | MIC [23] [µg/mL] | MIC [24] [µg/mL] | MIC [25] [µg/mL] | MIC [26] [µg/mL] | MIC [27] [µg/mL] | other results
1 | CC[C@@H](C(=O)[C@@H](C)[C@@H](O)[C@H](C)[C@@H]1O[C@@H]([C@@H](CC)C(=O)NCCS)CC[C@@H]1C)[C@H]1O[C@]2(C=C[C@@H](O)[C@]3(CC[C@@](C)([C@H]4CC[C@](O)(CC)[C@H](C)O4)O3)O2)[C@H](C)C[C@@H]1C | 3.1 | 26.5 | 28.5 | 1.07 | 16 (≈ 19.7 µM) | 16 (≈ 19.7 µM) | 16 (≈ 19.7 µM) | 32 (≈ 39.5 µM) | 32 (≈ 39.5 µM) | 32 (≈ 39.5 µM) | 32 (≈ 39.5 µM) | 32 (≈ 39.5 µM) | 32 (≈ 39.5 µM) | 32 (≈ 39.5 µM) | 32 (≈ 39.5 µM) | 64 (≈ 79 µM) | 64 (≈ 79 µM) | 64 (≈ 79 µM) | 32 (≈ 39.5 µM) | 32 (≈ 39.5 µM) | IC50 [2]: 34 µM; IC50 [5]: 17.1 µM; Ratio IC50 [6]: 5.53; Ratio IC50 [7]: 0.5; Ratio IC50 [8]: 10.99; Ratio IC50 [9]: 0.65; Ratio IC50 [10]: 0.6
2 | CC[C@@H](C(=O)[C@@H](C)[C@@H](O)[C@H](C)[C@@H]1O[C@@H]([C@@H](CC)C(=O)Nc2ccc(-c3ccc(NC(=O)[C@H](CC)[C@H]4CC[C@H](C)[C@H]([C@@H](C)[C@H](O)[C@H](C)C(=O)[C@H](CC)[C@H]5O[C@]6(C=C[C@@H](O)[C@]7(CC[C@@](C)([C@H]8CC[C@](O)(CC)[C@H](C)O8)O7)O6)[C@H](C)C[C@@H]5C)O4)cc3)cc2)CC[C@@H]1C)[C@H]1O[C@]2(C=C[C@@H](O)[C@]3(CC[C@@](C)([C@H]4CC[C@](O)(CC)[C@H](C)O4)O3)O2)[C@H](C)C[C@@H]1C | 4.4 | 8.4 | 3.1 | 0.38 | 16 (≈ 9.7 µM) | 32 (≈ 19.4 µM) | 32 (≈ 19.4 µM) | 32 (≈ 19.4 µM) | 32 (≈ 19.4 µM) | 32 (≈ 19.4 µM) | 32 (≈ 19.4 µM) | 64 (≈ 38.8 µM) | 32 (≈ 19.4 µM) | 32 (≈ 19.4 µM) | 16 (≈ 9.7 µM) | 32 (≈ 19.4 µM) | 64 (≈ 38.8 µM) | 64 (≈ 38.8 µM) | 32 (≈ 19.4 µM) | 32 (≈ 19.4 µM) | inhibition [28]: inactive; Activity [29]: Non-toxic
3 | CC[C@@H](C(=O)[C@@H](C)[C@@H](O)[C@H](C)[C@@H]1O[C@@H]([C@@H](CC)C(=O)NCCCCN)CC[C@@H]1C)[C@H]1O[C@]2(C=C[C@@H](O)[C@]3(CC[C@@](C)([C@H]4CC[C@](O)(CC)[C@H](C)O4)O3)O2)[C@H](C)C[C@@H]1C | 3.7 | 21.9 | 12.6 | 0.58 | 32 (≈ 39 µM) | 32 (≈ 39 µM) | 32 (≈ 39 µM) | 64 (≈ 77.9 µM) | 64 (≈ 77.9 µM) | 32 (≈ 39 µM) | 32 (≈ 39 µM) | 64 (≈ 77.9 µM) | 64 (≈ 77.9 µM) | 64 (≈ 77.9 µM) | 32 (≈ 39 µM) | 32 (≈ 39 µM) | 64 (≈ 77.9 µM) | 64 (≈ 77.9 µM) | 64 (≈ 77.9 µM) | 32 (≈ 39 µM) | IC50 [2]: 23.1 µM; IC50 [5]: 35.1 µM; Ratio IC50 [6]: 9.47; Ratio IC50 [7]: 1.52; Ratio IC50 [8]: 6.22; Ratio IC50 [9]: 1.6; Ratio IC50 [10]: 2.78
